Here are results for four molecules from ChEMBL document CHEMBL1795258, “A diazen-1-ium-1,2-diolated nitric oxide donor ester prodrug of 3-(4-hydroxymethylphenyl)-4-(4-methanesulfonylphenyl)-5H-furan-2-one: synthesis, biological evaluation and nitric oxide release studies” (Bioorg Med Chem Lett, 2011).

A value given as a limit tells only on which side of the number the result lay.

Data set [1] in a line: Prodrug activation in 1.0 x 10^-2 mM of phosphate buffered saline at pH 7.4 assessed as nitric oxide release after 1.5 hrs by Griess reaction. Format: physicochemical. Conditions: buffer, pH 7.4, 1.5 h. An outline of the steps: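 Compound at 1.0 × 10^-2 mM in pH 7.4 phosphate buffer with a little DMSO, 37 °C for 1.5 h. NO measured as nitrite by Griess reaction, expressed as % of theoretical 2 mol NO per mol. Mean of n = 3, variation ≤0.5%.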

A short description of data set [2]: Prodrug activation in 1.0 x 10^-2 mM of phosphate buffered saline at pH 7.4 assessed as nitric oxide release after 1.5 hrs by Griess reaction in presence of rat serum. Conditions: pH 7.4, 1.5 h. An outline of the steps: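 Compound at 1.0 × 10^-2 mM in pH 7.4 phosphate buffer with a little DMSO plus 90 μL rat serum in 2.4 mL, 37 °C for 1.5 h. Nitrite quantified by Griess reaction as % of theoretical 2 mol NO per mol. Mean of n = 3, variation ≤0.5%.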

Data set [3] relates to Rattus norvegicus. Briefly: Antiinflammatory activity in po dosed rat assessed as inhibition of carrageenan-induced foot paw edema after 3 hrs. The data set is classed as functional. An outline of the steps:
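Carrageenan-induced rat paw edema; test compound given orally, edema inhibition read at 3 h; potency reported as ED50 in μmol/kg.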

Data set [4] deals with Mesenteric artery. Briefly: Inhibition of phenylephrine-induced vasoconstriction in Long Evans rat mesenteric arteries treated 45 mins before phenylephrine challenge. Format: functional. An outline of the steps: (§1)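 Second-order mesenteric arteries (<250 in diameter, ~2 mm long) dissected in cold (0–4 °C) HEPES-buffered phosphate saline, pH 7.4. Mounted on isometric wire myograph and pretreated 45 min with test compound (1 μM) or DMSO. Constriction to phenylephrine 10^-7–5 × 10^-5 M then recorded.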

In data set [5] the test system is Mesenteric artery. Kind of data set: Inhibition of phenylephrine-induced vasoconstriction in Long Evans rat mesenteric arteries assessed as maximum response treated 45 mins before phenylephrine challenge (reference value: 2.13 +/- 0.23 g/mm). The data set is classed as functional. An outline of the steps: as §1
Data set [6] concerns Mesenteric artery. Kind of data set: Inhibition of acetylcholine-induced relaxation in Long Evans rat phenylephrine pre-constricted mesenteric arteries assessed as maximum response (reference value: 0.38 +/- 0.01 g/mm). Format: functional.
For data set [7], the system named is Mesenteric artery. Kind of data set: tissue or blood. To be noted: Rattus norvegicus, Long Evans.
The target in data set [8] is T1, Prostaglandin G/H synthase 1 (Ovis aries, UniProt P05979).
T1 sequence (P05979 whole entry): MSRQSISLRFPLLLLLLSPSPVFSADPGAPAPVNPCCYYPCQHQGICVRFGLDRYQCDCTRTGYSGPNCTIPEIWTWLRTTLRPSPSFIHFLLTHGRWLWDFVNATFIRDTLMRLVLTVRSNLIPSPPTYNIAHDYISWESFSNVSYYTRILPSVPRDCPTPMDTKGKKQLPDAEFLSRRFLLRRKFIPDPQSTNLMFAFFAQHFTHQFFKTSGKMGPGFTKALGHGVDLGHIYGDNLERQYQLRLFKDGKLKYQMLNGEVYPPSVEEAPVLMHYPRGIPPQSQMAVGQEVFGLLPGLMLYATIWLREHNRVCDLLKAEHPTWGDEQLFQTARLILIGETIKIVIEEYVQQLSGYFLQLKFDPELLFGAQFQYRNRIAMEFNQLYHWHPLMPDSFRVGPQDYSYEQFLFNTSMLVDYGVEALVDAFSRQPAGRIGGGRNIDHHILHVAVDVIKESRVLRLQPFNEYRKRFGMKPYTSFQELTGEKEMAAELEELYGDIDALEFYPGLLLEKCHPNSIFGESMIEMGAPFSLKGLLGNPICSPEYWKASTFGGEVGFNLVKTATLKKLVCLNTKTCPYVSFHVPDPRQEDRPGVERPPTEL
Kind of data set: Inhibition of ovine COX1 by enzyme immuno assay.

Take `[Na+].[O-]/N=[N+](/[O-])N1CCC[C@@H]1CO`: the Activity in data set [1] is 84.5%; in data set [2], 85%.

Take `CS(=O)(=O)c1ccc(C2=C(c3ccccc3)C(=O)OC2)cc1` [ROFECOXIB]: the ED50 in data set [3] amounted to 4.8 µmol/kg. The molecule also had an IC20 in data set [4] of 950 nM. The IC50 was 1660 nM in data set [4] and 88 nM in data set [7]. For the same molecule, the Activity in data set [5] came out at 1.32 g/mm; in data set [6] it was 0.23 g/mm.

Consider `CS(=O)(=O)c1ccc(C2=C(c3ccc(CO)cc3)C(=O)OC2)cc1`, for which, in data set [3], the ED50 amounted to 113 µmol/kg. The molecule further gave an IC20 in data set [4] of 1010 nM. Besides, the IC50 in data set [4] came out at 1680 nM; in data set [8] it was 33100 nM; in data set [7] it was 95 nM. The figures for the Activity in data set [5] and in data set [6] were 1.51 g/mm and 0.3 g/mm, respectively.

On to `CC(=O)OCO/N=[N+](/[O-])N1CCC[C@@H]1C(=O)OCc1ccc(C2=C(c3ccc(S(C)(=O)=O)cc3)COC2=O)cc1`, for which, in data set [3], the ED50 was 72.2 µmol/kg. Besides, the Activity in data set [1] worked out at 4.2%; in data set [2], 38.4%; in data set [5] it was 1.17 g/mm. Besides, in data set [4], the IC20 was 1370 nM. For the same molecule, the IC50 in data set [4] is 1750 nM; in data set [8], over 100000 nM.
